ChEMBL document CHEMBL1148136, “Induction of quinone reductase by withanolides” (J Nat Prod, 2002)
Calls of active or inactive are those of the source. The calls are words filed in the database; no cut-off is given here.

Key:
[1] = Chemoprevention index, ratio of IC50 for mouse Hepa-1c1c7 cells to drug level required to double specific quinone reductase activity in mouse Hepa-1c1c7 cells; format: functional
Procedure, shortened: (§1)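 Hepa 1c1c7 cells seeded at 4000 cells/mL, grown 24 h at 37 °C under CO2, then medium changed. Compounds added in 10% DMSO, serially diluted over 0.15-20 µg/mL, and incubated a further 48 h. QR measured as NADPH-dependent, menadiol-mediated MTT reduction to formazan. Protein by crystal violet at 595 nm in duplicate plates. Specific activity expressed relative to solvent control. CD = concentration giving 2-fold activity, CQ = 4-fold. CI = IC50/CD or IC50/CQ.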

[2] = Growth inhibition of mouse Hepa-1c1c7 cells by crystal violet staining; format: cell-based; settings: Mus musculus, Hepa-1c1c7
Procedure, shortened: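 Hepa 1c1c7 cells seeded at 4000 cells/mL and grown 24 h at 37 °C, then medium changed. Compounds added in 10% DMSO, serially diluted over 0.15-20 µg/mL, and exposed 48 h. Viability read by crystal violet staining at 595 nm. IC50 taken as the half-maximal inhibitory concentration of cell viability.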

[3] = Chemoprevention index, ratio of IC50 for mouse Hepa-1c1c7 cells to drug level required to induce 4-fold increase in quinone reductase activity in mouse Hepa-1c1c7 cells; format: functional; procedure, shortened: as §1
Mus musculus [4] = experiment: Induction of quinone reductase activity in BALB/c mouse lung at 2.5 mg/0.2 ml/day administered intragastrically for 3 consecutive day; format: functional, organism-based
Procedure, shortened: (§2)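 BALB/c mice, n = 3, dosed intragastrically for 3 consecutive days at 2.5 mg per mouse per day in 0.2 mL sesame oil. Quinone reductase activity was then assessed in liver, lung, colon, stomach and mammary gland tissue, and the change in activity is reported for each organ.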

Mus musculus [5] = experiment: Induction of quinone reductase activity in BALB/c mouse colon at 2.5 mg/0.2 ml/day administered intragastrically for 3 consecutive day; format: functional, organism-based; procedure, shortened: as §2
Mus musculus [6] = experiment: Induction of quinone reductase activity in BALB/c mouse stomach at 2.5 mg/0.2 ml/day administered intragastrically for 3 consecutive day; format: functional, organism-based; procedure, shortened: as §2
Mus musculus [7] = experiment: Induction of quinone reductase activity in BALB/c mouse liver at 2.5 mg/0.2 ml/day administered intragastrically for 3 consecutive day; format: functional, organism-based; procedure, shortened: as §2
Mus musculus [8] = experiment: Induction of quinone reductase activity in BALB/c mouse mammary gland at 2.5 mg/0.2 ml/day administered intragastrically for 3 consecutive day; format: functional, organism-based; procedure, shortened: as §2

SMILES | Ratio [1] | IC50 [2] [µM] | Ratio [3] | Activity (Mus musculus [4]) | Activity (Mus musculus [5]) | Activity (Mus musculus [6]) | Activity (Mus musculus [7]) | Activity (Mus musculus [8])
CC1=C(CO)C(=O)O[C@@H]([C@@H](C)[C@H]2CC[C@H]3[C@@H]4C[C@@H](O)C5=CC=CC(=O)[C@]5(C)[C@H]4CC[C@]23C)C1 [JABOROSALACTONE B] | 11.1 | 38.5 | 26.9 |  |  |  |  | 
CC1=C(C)[C@]2(OC1=O)[C@H](O)[C@@H](C)[C@]1(O)CC[C@H]3[C@@H]4CC=C5CC=CC(=O)[C@]5(C)[C@H]4C[C@@]2(O)[C@@]31C [JABOROSALACTONE P] | >57 | > 42.7 |  | inactive | inactive | inactive | inactive | inactive
C[C@@H](c1ccc2c(c1)CC[C@H]1[C@H]2[C@@H]2O[C@@H]2[C@@]2(O)CC=CC(=O)[C@]12C)C1C[C@]2(C)O[C@]2(C)[C@H](O)O1 (some centres undefined) [NICANDRENONE] | 4.1 | 42.9 | 1.1 |  |  |  |  | 
CC1=C(C)[C@H]([C@H]2O[C@@]3(O)C[C@H]4[C@@H](C[C@H]5O[C@]56CC=CC(=O)[C@]46C)[C@@H]4CC[C@@](O)([C@@H]2C)[C@]43C)OC1=O [TRECHONOLIDE A] | 28.7 | 7.74 | 6.1 |  |  |  |  | 
C[C@H]1C[C@H]([C@](C)(O)[C@H]2[C@@H](O)C[C@H]3[C@@H]4C[C@H]5O[C@]56[C@@H](O)C=CC(=O)[C@]6(C)[C@H]4CC[C@]23C)OC(=O)[C@@H]1C [WITHAPHYSACARPIN] | 11.1 | 4.8 | 2.5 |  |  |  |  | 
